Screening data: PubChem BioAssay, several laboratories
ERa SRC1 inh = ER-alpha (human) coactivator binding inhibition. inhibition, % at 25.6 µM. P03372. AID 629. 86,000 compounds, 1.7% hits. TR-FRET ER-alpha LBD / SRC-1 peptide, estradiol-bound; in the data active means inhibition above about 50%;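 further: 0% = receptor plus peptide control and 100% = peptide only without receptor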
HUVEC inhibit = blocks proliferation of human endothelial cells. HUVEC proliferation, CellTiter-Glo luminescence, 72 h; hits give low values. viability, % at 10 µM (by protocol). 86,000 compounds, 1.1% hits. AID 648;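 active means viability at or below 30%; inactive means viability above 30%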;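 further: 100% = median luminescence of DMSO-only cell control wells on each plate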
ERa SRC1 pot = ER-alpha (human) coactivator binding potentiation; P03372; TR-FRET ERalpha-LBD/SRC-Cy5 coactivator binding, 2 h; 100 = basal binding, no effect; coactivator binding (% of control), % at 25.6 µM; 86,000 compounds, 1.3% hits; in the data active means activity above about 200%;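 further: binding measured in presence of low estradiol as agonist stimulus; 0% = peptide alone without receptor and 100% = receptor with peptide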
H69AR growth 86K = growth inhibitors of human H69AR lung tumor cells | H69AR lung tumor viability, ATP luminescence, 72 h; hits give low values | viability, % at 10 µM | 85,000 compounds, 6% hits | AID 598;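 active means viability at or below 40%; inactive means viability above 40%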;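 further: multidrug resistant small cell line overexpressing MRP-1 efflux transporter; 100% = mean luminescence of untreated control wells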
Lung fibro prol = blocks proliferation of human lung fibroblasts; AID 719; viability, % at 10 µM; LL 47 human lung fibroblast viability, ATP luminescence; hits give low values; 85,000 compounds, 1.1% hits;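 active means viability at or below 50% in the single dose screen; inactive means viability above 50%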;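 further: compound exposure lasted 72 h before the ATP readout; 100% = median luminescence of untreated cell-only wells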
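Benchmarks: Cell-only wells, no compound | Test system: LL 47 human lung fibroblasts, passage 12 or lower | Input: 1,150 cells/well | Measured by: CellTiter-Glo luminescence measuring cellular ATP | Medium: IMEM, 15% FBS supplement | Schedule: Overnight attachment after seeding, then 72 h compound exposure at 37 °C | Doses: Compound addition at 0.1% DMSO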
ERb SRC1 inh = ER-beta (human) coactivator binding inhibition. TR-FRET ER-beta LBD / SRC1-Cy5 peptide binding; receptor agonist-loaded with 1 µM estradiol. inhibition, % at 25.6 µM. 86,000 compounds, 1.3% hits. AID 633;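 active means compounds whose percent inhibition of the receptor-coactivator binding signal exceeds about 50% in the single-dose screen, limit read from the data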;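 further: 0% = receptor plus peptide wells without compound and 100% = peptide-only wells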
Target sequence (Q92731 whole entry, looked up, the tested form may be a part): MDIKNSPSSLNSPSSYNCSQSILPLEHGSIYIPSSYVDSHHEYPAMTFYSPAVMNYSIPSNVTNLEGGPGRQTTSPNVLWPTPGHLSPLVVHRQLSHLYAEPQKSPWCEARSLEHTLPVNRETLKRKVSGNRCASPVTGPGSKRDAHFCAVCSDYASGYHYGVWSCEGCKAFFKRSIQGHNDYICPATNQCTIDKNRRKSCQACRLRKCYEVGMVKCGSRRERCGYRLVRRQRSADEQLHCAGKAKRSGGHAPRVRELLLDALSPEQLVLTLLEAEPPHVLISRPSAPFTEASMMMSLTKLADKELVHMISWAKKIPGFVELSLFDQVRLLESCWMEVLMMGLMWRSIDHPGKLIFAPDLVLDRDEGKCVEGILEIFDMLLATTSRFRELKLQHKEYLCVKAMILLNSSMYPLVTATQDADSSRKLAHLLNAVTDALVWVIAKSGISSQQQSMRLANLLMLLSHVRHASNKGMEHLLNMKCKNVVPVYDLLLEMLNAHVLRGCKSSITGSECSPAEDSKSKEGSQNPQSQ
The depositor's hits bear a star; nt = not tested or not shown; [ ] = another dose, or the depositor's remark. A selection: hits, their analogues and other compounds. The true share with any hit is near 9.2%.

SMILES	ERa SRC1 inh	HUVEC inhibit	ERa SRC1 pot	H69AR growth 86K	Lung fibro prol	ERb SRC1 inh
O=C(CSc1nnc(-c2ccc(O)cc2)n1Cc1ccco1)N1CCc2ccccc2C1	-3	98	113	81	90	-3
COC(=O)CCC(=O)COc1ccccc1C#N	-40	102	96	88	104	-22
O=C(CSc1nc2c(c(=O)n1-c1ccc(Cl)cc1)SCC2)Nc1nccs1	28	78	142	20*	88	6
Cc1ccc(-c2onc3ccc(C=O)cc23)cc1	10	57	97	33*	91	21
O=[N+]([O-])c1ccc(N=Nc2ccc(O)cc2O)cc1	44	18*	49	3.2*	40*	44
CCN(CCNC(=O)Cn1c(=O)sc2ccccc21)c1ccccc1	-3	96	121	78	109	-7
Nc1c(S(=O)(=O)c2cccs2)c2nc3ccccc3nc2n1Cc1ccccc1	25	70	206*	65	87	4
Cc1ccc(-c2nnc3sc(-c4ccncc4)nn23)cc1	-25	87	96	82	100	-33
O=C(CCN1C(=O)c2ccccc2C1=O)Nc1sc2c(c1C(=O)NCc1ccco1)CCCC2	-24	81	111	58	104	-24
CCN(CC)CCNc1ncnc2c1sc1nc(N3CCOCC3)c3c(c12)CC(C)(C)SC3	-6	7.2*	91	2.6*	2.6*	-12
COC(=O)CSc1ncccc1-c1nc2ccccc2[nH]1	15	104	98	82	100	14
COc1ccc(-c2cc(C(F)(F)F)nc(N3CCN(c4ccc(F)cc4)CC3)n2)cc1OC	6	68	107	17*	94	3
COc1ccccc1NCC(O)Cn1c2ccccc2c2ccccc21 (configuration not stated)	-2	61	94	17*	86	2
COC(=O)c1ccc(CSc2ncn[nH]2)o1	-8	108	107	100	104	86*[fluorescence artefact?]
c1ccc(-c2nc(N3CCCCC3)nc3ccccc23)cc1	-8	105	111	83	90	-10
COc1ccc2cc3c(N)nn(C(=O)Cc4ccc(Cl)cc4)c3nc2c1	60*	90	77	62	60	46
Cn1c(=O)cc(SCC(=O)NCCN2CCN(c3ccccc3F)CC2)c2cc(Cl)ccc21	5	73	92	67	94	-8
COc1ccc(-c2cc(C(F)(F)F)nc(SCCC(=O)N3CCOCC3)n2)cc1	2	104	169	39*	nt	-1
COc1ccc(-c2noc(CCC(=O)Nc3ccc(C)c(C)c3)n2)cc1	-6	95	127	91	92	-4
O=C(Oc1ccc(F)cc1C(=O)/C=C/c1cccs1)c1cccc([N+](=O)[O-])c1	2	60	113	3.0*	64	-11
Cc1cc(C)n(-c2ccc3cccc(NS(C)(=O)=O)c3n2)n1	-2	23*	89	21*	26*	0
Cc1ccccc1-n1c(Cn2c(=O)sc3ccccc32)nnc1SCC(=O)NCC1CCCO1 (configuration not stated)	12	95	89	95	88	11
Cc1nn(C)c(C)c1NC(=O)CN1CCC(O)(c2ccc3c(c2)OCO3)CC1	-4	94	123	104	88	3
CCc1ccc2[nH]c(=O)c(CN(CCCN3CCOCC3)C(=O)Nc3ccccc3)cc2c1	-3	73	115	65	95	-17
CCOC(=O)N1CCN(S(=O)(=O)c2ccc(C(=O)Nc3sc4c(c3C#N)CCC4)cc2)CC1	6	47	134	28*	84	8
SMILES	ERa SRC1 inh	HUVEC inhibit	ERa SRC1 pot	H69AR growth 86K	Lung fibro prol	ERb SRC1 inh
CCc1nnc(NC(=O)CSc2nnc3scc(-c4ccc(C)cc4)n23)s1	1	94	106	82	103	3
CC(=O)c1cccc(NC(=O)Cc2cccs2)c1	84*	95	29	99	94	73*[fluorescence artefact?]
CCN(CC)CCCN1C(=O)c2oc3ccccc3c(=O)c2C1c1cccs1 (configuration not stated)	3	97	99	76	107	-9
Clc1ccccc1-c1nc(-c2cccnc2)no1	-5	92	98	76	98	-8
CCc1ccc2[nH]c(=O)c(CN(CCCN3CCOCC3)C(=O)Nc3cccc(Cl)c3)cc2c1	0	15*	89	29*	61	-13
CCCOCCOC(=O)c1[nH]c2c(c1C)C(=O)CC(c1cc(OC)ccc1OC)C2 (configuration not stated)	13	45	126	19*	63	-4
Nc1nonc1-c1nc2ccccc2n1Cc1ccc(F)cc1Cl	-5	57	114	39*	55	-6
COCCn1c(N)c(S(=O)(=O)c2cccs2)c2nc3ccccc3nc21	-5	99	126	73	98	9
Cc1nn(-c2ccccc2)c2sc(C(=O)n3cccn3)cc12	15	48	100	38*	92	8
COc1cccc(NC(=O)Cc2nnc(SCC(=O)c3ccccc3)n2C)c1	-1	80	103	32*	87	-4
CCn1cc(C(=O)Nc2ccc(-n3cnnn3)c(OC)c2)c(=O)c2ccc(C)nc21	-46	94	337*[fluorescence artefact?]	89	99	-1
CCOC(=O)c1c2c(c(=S)n(-c3ccccc3)c1N)CCC2	8	104	87	99	93	7
COc1cccc(NC(=O)N(Cc2cc3cc(C)cc(C)c3[nH]c2=O)CC2COCCO2)c1 (configuration not stated)	-1	87	82	61	90	3
O=C(NC1CC1)c1cccc(Nc2ccc(-c3ccc4c(c3)OCCO4)nn2)c1	5	73	93	32*	83	-3
Cc1cc(C)cc(Oc2ccc(C(F)(F)F)cc2C#N)c1	2	98	93	91	89	-15
Cn1c(C(=O)NC2CCCCC2)cc2c(=O)n(C)c3ccccc3c21	28	61	151	11*	103	21
CC(C)Oc1ccc(/C=N/NC(=O)C(CSCc2ccccc2)NC(=O)c2ccc([N+](=O)[O-])cc2)cc1 (configuration not stated)	24	67	96	28*	66	9
CSc1nc2ccccc2n1CC(=O)Nc1c(C)cccc1C	1	86	109	75	106	0
